{"source": "ChEMBL document CHEMBL5678799", "about": "(Biochem J, 2009)", "key": {"[1]": {"target": "T1, Mitogen-activated protein kinase; ERK1/ERK2 (Homo sapiens) (UniProt P27361+P28482)", "T1 sequence (P27361 whole entry, looked up)": "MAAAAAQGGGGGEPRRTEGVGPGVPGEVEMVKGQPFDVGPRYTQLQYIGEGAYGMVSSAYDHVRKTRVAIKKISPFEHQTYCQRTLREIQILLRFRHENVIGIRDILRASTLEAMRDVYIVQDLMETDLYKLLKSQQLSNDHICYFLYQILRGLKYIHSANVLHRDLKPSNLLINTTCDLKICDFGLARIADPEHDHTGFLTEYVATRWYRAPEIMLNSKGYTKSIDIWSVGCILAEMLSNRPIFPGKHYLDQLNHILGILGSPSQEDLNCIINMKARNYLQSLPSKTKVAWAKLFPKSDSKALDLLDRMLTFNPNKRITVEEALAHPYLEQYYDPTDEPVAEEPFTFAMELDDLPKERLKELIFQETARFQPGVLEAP", "T1 sequence (P28482 whole entry, looked up)": "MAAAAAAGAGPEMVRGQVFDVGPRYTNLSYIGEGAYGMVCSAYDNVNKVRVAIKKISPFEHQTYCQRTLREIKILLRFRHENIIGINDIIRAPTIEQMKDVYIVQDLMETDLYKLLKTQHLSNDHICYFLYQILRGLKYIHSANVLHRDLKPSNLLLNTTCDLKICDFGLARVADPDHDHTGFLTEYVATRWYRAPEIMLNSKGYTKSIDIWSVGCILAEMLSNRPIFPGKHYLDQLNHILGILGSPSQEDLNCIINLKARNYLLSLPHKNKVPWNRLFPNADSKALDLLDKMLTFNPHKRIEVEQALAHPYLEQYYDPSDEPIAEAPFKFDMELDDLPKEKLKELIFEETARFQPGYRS", "test": "Inhibition of ERK1/2 in serum starved/PMA-stimulated HEK293 cells assessed as reduction in RSK phosphorylation at S227 residues at 200 nM incubated for 30 mins by immunoblot analysis", "assay_type": "cell-based"}, "[2]": {"target": "T1, Mitogen-activated protein kinase; ERK1/ERK2 (Homo sapiens)", "test": "Inhibition of ERK1/2 in serum starved/PMA-stimulated HEK293 cells assessed as reduction in RSK activity at 200 nM using crosstide as substrate incubated for 30 mins in presence of [32P]-ATP by liquid-scintillation counting method", "assay_type": "cell-based"}, "[3]": {"target": "T1, Mitogen-activated protein kinase; ERK1/ERK2 (Homo sapiens)", "test": "Inhibition of ERK1/2 in serum starved/PMA-stimulated HEK293 cells assessed as reduction in RSK phosphorylation at T573 residues at 200 nM incubated for 30 mins by immunoblot analysis", "assay_type": "cell-based"}, "[4]": {"target": "T1, Mitogen-activated protein kinase; ERK1/ERK2 (Homo sapiens)", "test": "Inhibition of ERK1/2 in serum starved/PMA-stimulated HEK293 cells assessed as reduction in ERK1/2 phosphorylation at T202/Y204 residues at 200 nM incubated for 30 mins by immunoblot analysis", "assay_type": "cell-based"}, "[5]": {"target": "T1, Mitogen-activated protein kinase; ERK1/ERK2 (Homo sapiens)", "test": "Inhibition of ERK1/2 in serum starved/PMA-stimulated HEK293 cells assessed as reduction in RSK phosphorylation at S380 residues at 200 nM incubated for 30 mins by immunoblot analysis", "assay_type": "cell-based"}, "MEF [6]": {"system": "MEF", "test": "Inhibition of PI3K in serum starved mLST8 knockout MEF cells assessed as reduction IGF1-stimulated AKT phosphorylation at Thr308 residue at 1 uM incubated for 20 mins by immunoblot analysis", "assay_type": "cell-based", "settings": "Mus musculus", "method_in_brief": "(§1)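 Wild-type, Rictor-, mLST8- or Sin1-knockout MEFs serum-deprived, pretreated 30 min with inhibitor, then stimulated with IGF-1 for 20 min. Lysates immunoblotted for Akt Thr308 phosphorylation. Three independent experiments.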"}, "HeLa": {"system": "HeLa", "test": "Inhibition of PI3K/mTOR in human HeLa cells assessed as reduction in NDRG1 phosphorylation incubated ay 1 uM for 30 mins by immunoblot analysis", "assay_type": "cell-based", "method_in_brief": "(§2)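 HeLa cells or wild-type/knockout MEFs cultured in 10% serum and treated 30 min with inhibitor. Lysed in Tris lysis buffer and extracts immunoblotted with an antibody to NDRG1 phosphorylated at Thr346/356/366. Three experiments.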"}, "HEK293 [7]": {"system": "HEK293", "test": "Inhibition of PI3K in serum starved HEK293 cells expressing GST-tagged-AKT1 S473D mutant assessed as reduction in IGF1-stimulated AKT1 phosphorylation at Thr308 residue at 1 uM incubated for 20 mins by immunoblot analysis", "assay_type": "cell-based", "settings": "Homo sapiens", "method_in_brief": "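HEK-293 cells transfected with wild-type or S473D GST–Akt1. At 24 h, serum-starved 16 h, pretreated 30 min with inhibitor, then stimulated with IGF-1 for 20 min. Lysates immunoblotted for Thr308 phosphorylation. Three separate experiments.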"}, "MEF [8]": {"system": "MEF", "test": "Inhibition of PI3K in serum starved Rictor knockout MEF cells assessed as reduction IGF1-stimulated AKT phosphorylation at Thr308 residue at 1 uM incubated for 20 mins by immunoblot analysis", "assay_type": "cell-based", "settings": "Mus musculus", "method_in_brief": "as §1"}, "MEF [9]": {"system": "MEF", "test": "Inhibition of PI3K in serum starved sin1 knockout MEF cells assessed as reduction IGF1-stimulated AKT phosphorylation at Thr308 residue at 1 uM incubated for 20 mins by immunoblot analysis", "assay_type": "cell-based", "settings": "Mus musculus", "method_in_brief": "as §1"}, "HEK293 [10]": {"system": "HEK293", "test": "Inhibition of PI3K in IGF1-stimulated HEK293 cells assessed as reduction in IGF1-stimulated PtdIns(3,4,5)P3 production at 2 uM pre incubated for 30 mins followed by IGF1-stimulation for 10 mins", "assay_type": "cell-based", "settings": "Homo sapiens"}, "MEF [11]": {"system": "MEF", "test": "Inhibition of PI3K/mTOR in MEF cells assessed as reduction in NDRG1 phosphorylation incubated ay 1 uM for 30 mins by immunoblot analysis", "assay_type": "cell-based", "settings": "Mus musculus", "method_in_brief": "as §2"}, "MEF [12]": {"system": "MEF", "test": "Inhibition of PI3K in serum starved MEF cells assessed as reduction IGF1-stimulated AKT phosphorylation at Thr308 residue at 1 uM incubated for 20 mins by immunoblot analysis", "assay_type": "cell-based", "settings": "Mus musculus", "method_in_brief": "as §1"}, "MEF [13]": {"system": "MEF", "test": "Induction of cell cycle arrest in MEF cells assessed as accumulation at S phase at 100 nM incubated for 1 to 3 days by propidium iodide staining based flow cytometric analysis (reference value: 61.5 +/- 0.78%)", "assay_type": "toxicity", "settings": "mouse, 0.1 µM, time 1-3 day"}, "MEF [14]": {"system": "MEF", "test": "Induction of cell cycle arrest in MEF cells assessed as accumulation at G1 phase at 100 nM incubated for 1 to 3 days by propidium iodide staining based flow cytometric analysis (reference value: 21.4 +/- 1.7%)", "assay_type": "toxicity", "settings": "mouse, 0.1 µM, time 1-3 day"}, "MEF [15]": {"system": "MEF", "test": "Induction of cell cycle arrest in mLST8 knockout MEF cells assessed as accumulation at G2 phase at 100 nM incubated for 1 to 3 days by propidium iodide staining based flow cytometric analysis (reference value: 14.1 +/- 0.69%)", "assay_type": "toxicity", "settings": "mouse, 0.1 µM, time 1-3 day"}, "MEF [16]": {"system": "MEF", "test": "Induction of cell cycle arrest in mLST8 knockout MEF cells assessed as accumulation at G1 phase at 100 nM incubated for 1 to 3 days by propidium iodide staining based flow cytometric analysis (reference value: 22.2 +/- 0.59%)", "assay_type": "toxicity", "settings": "mouse, 0.1 µM, time 1-3 day"}, "[17]": {"target": "Serine/threonine-protein kinase mTOR (Homo sapiens) (UniProt P42345)", "settings": "HEK293, dose 100.0 nM, time 30.0 min"}, "MEF [18]": {"system": "MEF", "test": "Induction of cell cycle arrest in mLST8 knockout MEF cells assessed as accumulation at S phase at 100 nM incubated for 1 to 3 days by propidium iodide staining based flow cytometric analysis (reference value: 59.7 +/- 0.49%)", "assay_type": "toxicity", "settings": "mouse, 0.1 µM, time 1-3 day"}, "[19]": {"target": "Serine/threonine-protein kinase mTOR (Mus musculus) (UniProt Q9JLN9)", "settings": "MEF, dose 100.0 nM, time 30.0 min"}, "[20]": {"target": "Serine/threonine-protein kinase mTOR (Homo sapiens) (UniProt P42345)", "settings": "HEK293, dose 100.0 nM, time 30.0 min", "remark": "listed apart in the source"}, "[21]": {"target": "Serine/threonine-protein kinase mTOR (Mus musculus) (UniProt Q9JLN9)", "settings": "MEF, dose 100.0 nM, time 30.0 min", "remark": "listed apart in the source"}, "[22]": {"target": "Serine/threonine-protein kinase mTOR (Mus musculus) (UniProt Q9JLN9)", "settings": "MEF, dose 100.0 nM, time 30.0 min", "remark": "listed apart in the source"}, "[23]": {"target": "Serine/threonine-protein kinase mTOR (Mus musculus) (UniProt Q9JLN9)", "settings": "MEF, dose 100.0 nM, time 30.0 min", "remark": "listed apart in the source"}, "[24]": {"target": "Serine/threonine-protein kinase mTOR (Homo sapiens) (UniProt P42345)", "settings": "HeLa, dose 100.0 nM, time 30.0 min"}, "[25]": {"target": "Serine/threonine-protein kinase mTOR (Mus musculus) (UniProt Q9JLN9)", "settings": "MEF, dose 100.0 nM, time 30.0 min", "remark": "listed apart in the source"}, "MEF [26]": {"system": "MEF", "test": "Induction of cell cycle arrest in MEF cells assessed as accumulation at G2 phase at 100 nM incubated for 1 to 3 days by propidium iodide staining based flow cytometric analysis (reference value: 15.4 +/- 2.04%)", "assay_type": "toxicity", "settings": "mouse, 0.1 µM, time 1-3 day"}}, "note": "The source made the active and inactive calls. No cut-off for these calls is given here.", "data": [{"smiles": "O=C(NOCC(O)CO)c1ccc(F)c(F)c1Nc1ccc(I)cc1Cl", "note": "(configuration not stated)", "values": [{"measurement": "inhibition", "setting": "[1]", "value": "Active"}, {"measurement": "inhibition", "setting": "[2]", "value": "Active"}, {"measurement": "inhibition", "setting": "[3]", "value": "Active"}, {"measurement": "inhibition", "setting": "[4]", "value": "Active"}, {"measurement": "inhibition", "setting": "[5]", "value": "Active"}]}, {"smiles": "Oc1cccc(-c2nc(N3CCOCC3)c3oc4ncccc4c3n2)c1", "values": [{"measurement": "inhibition", "setting": "MEF [6]", "value": "Active"}, {"measurement": "inhibition", "setting": "HeLa", "value": "Active"}, {"measurement": "inhibition", "setting": "HEK293 [7]", "value": "Active"}, {"measurement": "inhibition", "setting": "MEF [8]", "value": "Active"}, {"measurement": "inhibition", "setting": "MEF [9]", "value": "Active"}, {"measurement": "inhibition", "setting": "HEK293 [10]", "value": "Active"}, {"measurement": "inhibition", "setting": "MEF [11]", "value": "Active"}, {"measurement": "inhibition", "setting": "MEF [12]", "value": "Active"}]}, {"smiles": "CO[C@H]1C[C@@H]2CC[C@@H](C)[C@@](O)(O2)C(=O)C(=O)N2CCCC[C@H]2C(=O)O[C@H]([C@H](C)C[C@@H]2CC[C@@H](O)[C@H](OC)C2)CC(=O)[C@H](C)/C=C(\\C)[C@@H](O)[C@@H](OC)C(=O)[C@H](C)C[C@H](C)/C=C/C=C/C=C/1C", "note": "[SIROLIMUS]", "values": [{"measurement": "Activity", "setting": "MEF [13]", "value": 56.7, "unit": "%"}, {"measurement": "Activity", "setting": "MEF [14]", "value": 29.8, "unit": "%"}, {"measurement": "Activity", "setting": "MEF [15]", "value": 14.4, "unit": "%"}, {"measurement": "Activity", "setting": "MEF [16]", "value": 35.8, "unit": "%"}, {"measurement": "inhibition", "setting": "[17]", "value": "Active"}, {"measurement": "Activity", "setting": "MEF [18]", "value": 46.5, "unit": "%"}, {"measurement": "inhibition", "setting": "[19]", "value": "Active"}, {"measurement": "inhibition", "setting": "[20]", "value": "Active"}, {"measurement": "inhibition", "setting": "[21]", "value": "Active"}, {"measurement": "inhibition", "setting": "[22]", "value": "inactive"}, {"measurement": "inhibition", "setting": "[23]", "value": "Active"}, {"measurement": "inhibition", "setting": "[24]", "value": "inactive"}, {"measurement": "inhibition", "setting": "[25]", "value": "Active"}, {"measurement": "Activity", "setting": "MEF [26]", "value": 11.2, "unit": "%"}]}]}
